Reference: ChEMBL document CHEMBL4354804, “Discovery of a New Isoxazole-3-hydroxamate-Based Histone Deacetylase 6 Inhibitor SS-208 with Antitumor Activity in Syngeneic Melanoma Mouse Models” (J Med Chem, 2019)
pIC50: −log10 of the molar value. The source made the active and inactive calls. The rule behind the calls is not given here.

Legend:
[1] = target: T1, Protein deacetylase HDAC6 (Homo sapiens, UniProt Q9UBN7); assay: (§1) Inhibition of recombinant N-terminal GST-tagged human HDAC6 (1 to 1215 residues) expressed in baculovirus infected sf9 insect cells using p53 (379 to 382 residues) derived fluorogenic peptide RHKKAc as substrate preincubated for 5 to 10 mins followed by substrate addition and further incubated for 2 hrs by fluorescence assay
T1 sequence (Q9UBN7 whole entry): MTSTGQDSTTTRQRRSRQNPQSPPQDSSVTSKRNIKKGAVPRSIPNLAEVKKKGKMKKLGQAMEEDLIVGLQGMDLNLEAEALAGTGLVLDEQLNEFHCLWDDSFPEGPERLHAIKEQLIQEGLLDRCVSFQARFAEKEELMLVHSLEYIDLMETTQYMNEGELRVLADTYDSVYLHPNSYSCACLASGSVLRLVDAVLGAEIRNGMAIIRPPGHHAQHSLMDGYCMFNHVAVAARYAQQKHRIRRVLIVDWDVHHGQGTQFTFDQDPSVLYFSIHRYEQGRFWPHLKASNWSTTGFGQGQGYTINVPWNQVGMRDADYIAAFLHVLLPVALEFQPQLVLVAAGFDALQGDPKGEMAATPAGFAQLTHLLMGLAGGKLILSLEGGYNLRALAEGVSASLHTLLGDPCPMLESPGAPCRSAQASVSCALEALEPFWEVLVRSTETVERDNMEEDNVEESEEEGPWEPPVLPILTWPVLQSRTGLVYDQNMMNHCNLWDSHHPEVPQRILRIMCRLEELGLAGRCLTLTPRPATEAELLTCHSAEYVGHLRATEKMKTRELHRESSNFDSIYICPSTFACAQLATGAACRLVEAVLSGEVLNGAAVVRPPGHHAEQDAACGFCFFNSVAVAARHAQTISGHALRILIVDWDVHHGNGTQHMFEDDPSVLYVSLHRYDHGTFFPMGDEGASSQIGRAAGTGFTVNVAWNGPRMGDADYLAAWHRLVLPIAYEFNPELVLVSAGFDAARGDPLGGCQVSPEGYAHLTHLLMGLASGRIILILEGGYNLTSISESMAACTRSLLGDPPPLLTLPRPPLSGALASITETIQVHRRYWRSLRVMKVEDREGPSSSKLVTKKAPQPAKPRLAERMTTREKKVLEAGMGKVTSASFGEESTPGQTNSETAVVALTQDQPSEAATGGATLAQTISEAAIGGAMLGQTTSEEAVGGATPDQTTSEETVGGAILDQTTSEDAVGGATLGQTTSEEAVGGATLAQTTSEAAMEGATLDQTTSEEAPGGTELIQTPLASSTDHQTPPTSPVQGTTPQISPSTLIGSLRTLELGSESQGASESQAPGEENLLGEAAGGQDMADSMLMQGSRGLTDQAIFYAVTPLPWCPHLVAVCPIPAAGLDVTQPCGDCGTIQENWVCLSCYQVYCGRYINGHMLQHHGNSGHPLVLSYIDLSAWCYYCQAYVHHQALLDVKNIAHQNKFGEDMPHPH

Homo sapiens [2] = species: Homo sapiens; assay: Selectivity index, ratio of IC50 for recombinant full length C-terminal His/FLAG tagged human HDAC1 (1 to 482 residues) expressed in baculovirus infected sf9 insect cells using p53 (379 to 382 residues) derived fluorogenic peptide RHKKAc as substrate preincubated for 5 to 10 mins followed by …
Histone deacetylase 1 = Histone deacetylase 1 (Homo sapiens, UniProt Q13547); assay: as §1, with “full length C-terminal His/FLAG tagged” for “N-terminal GST-tagged”, “HDAC1” for “HDAC6”, “482” for “1215”
Chain of Histone deacetylase 1 (Q13547 whole entry): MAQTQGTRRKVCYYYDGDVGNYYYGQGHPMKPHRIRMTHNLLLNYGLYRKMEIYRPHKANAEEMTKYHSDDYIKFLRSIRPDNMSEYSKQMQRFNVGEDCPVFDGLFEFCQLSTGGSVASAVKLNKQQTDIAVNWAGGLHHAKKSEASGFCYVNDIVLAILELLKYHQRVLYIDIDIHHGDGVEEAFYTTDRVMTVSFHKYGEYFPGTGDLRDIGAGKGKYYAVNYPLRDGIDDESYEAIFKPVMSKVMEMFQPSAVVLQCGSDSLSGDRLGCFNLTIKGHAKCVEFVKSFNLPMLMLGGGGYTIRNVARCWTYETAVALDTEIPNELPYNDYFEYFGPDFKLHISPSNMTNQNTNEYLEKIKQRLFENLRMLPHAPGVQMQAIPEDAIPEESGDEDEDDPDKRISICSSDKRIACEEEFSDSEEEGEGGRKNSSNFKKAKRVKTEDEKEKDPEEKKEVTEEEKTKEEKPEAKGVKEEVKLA

[3] = target: T2, Protein deacetylase HDAC6 (Mus musculus) (UniProt Q9Z2V5); assay: Inhibition of HDAC6 in mouse SM1 cells assessed as increase in acetylated alpha-tubulin level at 5 to 10 uM after 24 hrs by Western blot analysis; assay type: cell-based
T2 sequence (whole entry): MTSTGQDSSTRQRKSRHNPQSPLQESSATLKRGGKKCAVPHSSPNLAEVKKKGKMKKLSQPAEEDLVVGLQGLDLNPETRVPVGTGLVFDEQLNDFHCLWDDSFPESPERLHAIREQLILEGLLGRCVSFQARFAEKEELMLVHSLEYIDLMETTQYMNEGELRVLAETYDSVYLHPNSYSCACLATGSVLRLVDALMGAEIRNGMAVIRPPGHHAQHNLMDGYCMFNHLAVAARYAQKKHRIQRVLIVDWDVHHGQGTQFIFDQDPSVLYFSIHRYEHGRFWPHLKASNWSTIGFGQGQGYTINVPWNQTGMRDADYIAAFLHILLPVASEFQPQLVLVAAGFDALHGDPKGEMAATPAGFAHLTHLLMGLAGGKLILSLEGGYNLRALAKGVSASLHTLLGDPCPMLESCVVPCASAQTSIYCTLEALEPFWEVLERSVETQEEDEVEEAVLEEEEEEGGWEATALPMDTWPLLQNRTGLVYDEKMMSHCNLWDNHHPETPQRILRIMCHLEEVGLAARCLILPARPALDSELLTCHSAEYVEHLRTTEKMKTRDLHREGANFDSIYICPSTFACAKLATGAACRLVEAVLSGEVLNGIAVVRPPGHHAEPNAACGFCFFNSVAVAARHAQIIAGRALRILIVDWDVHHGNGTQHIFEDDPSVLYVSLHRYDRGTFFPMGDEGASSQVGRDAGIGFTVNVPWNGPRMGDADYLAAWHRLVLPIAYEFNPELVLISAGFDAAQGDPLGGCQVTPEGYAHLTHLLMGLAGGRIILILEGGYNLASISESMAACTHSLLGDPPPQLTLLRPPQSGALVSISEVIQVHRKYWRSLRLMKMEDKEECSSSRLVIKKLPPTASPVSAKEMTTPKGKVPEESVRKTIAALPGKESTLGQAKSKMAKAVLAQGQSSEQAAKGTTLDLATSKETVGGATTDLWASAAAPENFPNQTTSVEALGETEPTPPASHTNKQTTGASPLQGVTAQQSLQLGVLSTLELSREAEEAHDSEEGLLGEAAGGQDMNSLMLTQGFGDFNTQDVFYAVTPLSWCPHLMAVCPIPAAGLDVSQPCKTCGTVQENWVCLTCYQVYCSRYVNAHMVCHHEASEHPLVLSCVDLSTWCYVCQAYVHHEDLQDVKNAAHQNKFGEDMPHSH

[4] = Effect on cell viability in mouse SM1 cells up to 10 uM by ApoTox-Glo triplex assay; assay type: cell-based
Method in brief: (§2)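 SM1 cells treated with HDAC inhibitors, with pan-HDACi and assay controls on every plate. ApoTox-Glo triplex readout: viability fluorescence 400Ex/505Em, cytotoxicity fluorescence 485Ex/520Em, then caspase 3/7 reagent read by luminescence for apoptosis.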

PC-3 = assay: Induction of cell death in human PC3 cells at 0.1 to 25 uM; assay type: cell-based; conditions: pc-3, 25 µM
5637 = assay: Induction of cell death in human 5637 cells at 0.1 to 25 uM; assay type: cell-based; conditions: human, 5637, 25 µM
T-24 = assay: Induction of cell death in human T24 cells at 0.1 to 25 uM; assay type: cell-based; conditions: t-24, 25 µM
[5] = Cytotoxicity against mouse SM1 cells at 0.1 to 25 uM by ApoTox-Glo triplex assay; assay type: cell-based; method in brief: as §2
[6] = Induction of cell death in mouse SM1 cells at 0.1 to 25 uM; assay type: cell-based
[7] = Induction of apoptosis in mouse SM1 cells at 0.1 to 25 uM by caspase3/7 reagent based luminescence assay; assay type: cell-based; method in brief: as §2
Homo sapiens [8] = species: Homo sapiens; assay: Selectivity index, ratio of IC50 for recombinant human full length C-terminal His/FLAG-tagged HDAC1 expressed in baculovirus infected Sf9 insect cells using fluorogenic HDAC as substrate measured after 30 mins by fluorescence based analysis to IC50 for recombinant human full length C-terminal […] expressed in baculovirus infected Sf9 insect cells using fluorogenic HDAC as substrate measured after 30 mins by fluorescence based analysis
Homo sapiens [9] = species: Homo sapiens; assay: Selectivity index, ratio of IC50 for recombinant full length human HDAC1 expressed in Escherichia coli cells using Fluor de Lys as substrate preincubated for 15 mins followed by substrate addition for 60 mins by fluorescence assay to IC50 for recombinant full length human HDAC6 expressed in baculovirus infected sf9 insect cells using Fluor de Lys as substrate preincubated for 15 mins followed by substrate addition for 60 mins by fluorescence assay
Homo sapiens [10] = species: Homo sapiens; assay: Selectivity index, ratio of IC50 for recombinant full length C-terminal His/FLAG tagged human HDAC1 (1 to 482 residues) expressed in baculovirus infected sf21 insect cells using RHK-K(Ac)-AMC as substrate after 60 mins by fluorescence assay to IC50 for recombinant N-terminal GST-tagged human HDAC6 (1 to 1215 residues) expressed in baculovirus infected sf9 insect cells using RHK-K(Ac)-AMC as substrate after 90 mins by fluorescence assay
[11] = target: T1, Protein deacetylase HDAC6; assay: Inhibition of recombinant N-terminal GST-tagged human HDAC6 (1 to 1215 residues) expressed in baculovirus infected sf9 insect cells using RHK-K(Ac)-AMC as substrate after 90 mins by fluorescence assay

SMILES | pIC50 [1] | pIC50 (Histone deacetylase 1) | Ratio IC50 (Homo sapiens [2]) | further results
CCCCN(Cc1ccc(C(=O)NO)cc1)C(=O)Nc1ccccc1 [NEXTURASTAT A] | – | – | – | inhibition [3]: Active; Activity [4]: Non-Toxic; Activity (PC-3): Non-Toxic; Activity 5637: Non-Toxic; Activity (T-24): Non-Toxic; Activity [5]: Non-Toxic; Activity [6]: Non-Toxic; Activity [7]: Non-Toxic
O=C(NO)c1cc(CCCCN2c3ccc(Cl)cc3CCc3cc(Cl)ccc32)on1 | – | < 4.52 | > 22 | –
CC(C)(C)OC(=O)Nc1ccc(-c2cc(C(=O)NCc3ccc(C(=O)NO)cc3)no2)cc1 | – | – | 1320 | –
O=C(NO)c1ccc(CN(CCO)C(=O)Cc2ccccc2)cc1 | – | – | – | Ratio IC50 (Homo sapiens [8]): 36
O=C(CCc1cc(C(=O)NO)no1)Nc1nc(-c2ccccc2)cs1 | – | – | 9.9 | –
O=C(NCCc1cc(C(=O)NO)no1)c1cccc(-c2ccccc2)c1 | – | – | 85 | –
CN1CCc2c(c3ccccc3n2Cc2ccc(C(=O)NO)cc2)C1 [TUBASTATIN A] | – | – | – | Activity [4]: Non-Toxic; Activity (PC-3): Non-Toxic; Activity 5637: Non-Toxic; Activity (T-24): Non-Toxic; Activity [5]: Non-Toxic; Activity [6]: Non-Toxic; Activity [7]: Non-Toxic
O=C(NO)c1ccc(Cn2c3c(c4ccccc42)S(=O)(=O)CC3)cc1 | – | – | – | Ratio IC50 (Homo sapiens [9]): 1460
O=C(NO)c1cc(CCCOc2ccc(Cl)c(Cl)c2)on1 | 6.70 | < 4.52 | > 152 | –
Cc1nc2ccccc2n1Cc1ccc(C(=O)NO)cc1F | – | – | – | Ratio IC50 (Homo sapiens [10]): 11100; pIC50 [11]: 9.09

Second part, led by results:

pIC50 [1] | pIC50 (Histone deacetylase 1) | SMILES | Ratio IC50 (Homo sapiens [2]) | further results
5.36 | < 4.52 | O=C(NO)c1cc(CCCCn2ccc3cc(Cl)c(Cl)cc32)on1 | > 7 | –
– | < 4.52 | O=C(NO)c1cc(CCCCc2ccc(Cl)c(Cl)c2)on1 | – | –
5.70 | < 4.52 | CC1(C)CCN(CCCCc2cc(C(=O)NO)no2)c2ccc(Cl)cc21 | > 15 | –
– | 8.49 | CC(C)(C)OC(=O)Nc1ccc(-c2cc(C(=O)NCCCCCCC(=O)NO)no2)cc1 | – | –
6.72 | < 4.52 | O=C(NCCc1cc(C(=O)NO)no1)c1ccccc1 | > 155 | –
6.16 | 4.95 | O=C(NO)c1cc(CCCCN2CCCc3cc(Cl)ccc32)on1 | 16 | –
8.00 | – | O=C(NCCc1cc(C(=O)NO)no1)c1ccc2ccccc2c1 | 294 | –
